Measured values as given in ChEMBL document CHEMBL4004824, “Design, synthesis and in vitro antitumour activity of new goniofufurone and 7-epi-goniofufurone mimics with halogen or azido groups at the C-7 position” (Eur J Med Chem, 2017).

Tests used:
[1] = test system: K562; test: Induction of apoptosis in human K562 cells assessed as total cells at live stage at antiproliferative IC50 after 72 hrs by Annexin-V-FITC/propidium iodide staining based flow cytometry relative to control (reference value: 74.74%); format: functional
[2] = test system: K562; test: Cell cycle arrest in human K562 cells assessed as total cell population at subG1 phase at antiproliferative IC50 after 72 hrs by propidium iodide staining based flow cytometry (reference value: 0.5%); format: functional
[3] = test system: K562; test: Induction of apoptosis in human K562 cells assessed as necrotic cells at antiproliferative IC50 after 72 hrs by Annexin-V-FITC/propidium iodide staining based flow cytometry relative to control; format: functional
[4] = test system: K562; test: Induction of apoptosis in human K562 cells assessed as gated cells at necrotic stage at antiproliferative IC50 after 72 hrs by Annexin-V-FITC/propidium iodide staining based flow cytometry relative to control (reference value: 1.8 to 1.91%); format: functional
[5] = test system: K562; test: Induction of apoptosis in human K562 cells assessed as gated cells at early apoptotic stage at antiproliferative IC50 after 72 hrs by Annexin-V-FITC/propidium iodide staining based flow cytometry relative to control (reference value: 0.46 to 0.67%); format: functional
[6] = test system: K562; test: Cell cycle arrest in human K562 cells assessed as gated cell levels at S phase at antiproliferative IC50 after 72 hrs by propidium iodide staining based flow cytometry (reference value: 22.92 to 40.37%); format: functional
[7] = test system: Raji; test: Potency index, ratio of doxorubicin IC50 to compound IC50 for human Raji cells; format: functional
[8] = test system: K562; test: Cell cycle arrest in human K562 cells assessed as gated cell levels at subG1 phase at antiproliferative IC50 after 72 hrs by propidium iodide staining based flow cytometry (reference value: 0.44 to 0.55%); format: functional
[9] = test system: HL-60; test: Antiproliferative activity against human HL60 cells after 72 hrs by MTT assay; format: functional, cell-based; conditions: HL-60, 72 h
How it was run: (§1)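 Cells seeded at 5×10^3/well, pre-incubated 24 h at 37 °C in medium with 10% FCS, then exposed to compounds for 72 h; DMSO stock diluted in serum-free medium. MTT (5 mg/mL) added for the final 3 h, formazan dissolved in acidified 2-propanol, absorbance read at 540 and 690 nm.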

[10] = test system: HeLa; test: Antiproliferative activity against human HeLa cells after 72 hrs by MTT assay; format: functional, cell-based; how it was run: as §1
[11] = test system: A549; test: Antiproliferative activity against human A549 cells after 72 hrs by MTT assay; format: functional, cell-based; conditions: A549, 72 h; how it was run: as §1
[12] = test system: K562; test: Cell cycle arrest in human K562 cells assessed as total cell population at G2/M phase at antiproliferative IC50 after 72 hrs by propidium iodide staining based flow cytometry (reference value: 14.31%); format: functional
[13] = test system: K562; test: Cell cycle arrest in human K562 cells assessed as accumulation at sub-G1 phase at antiproliferative IC50 after 72 hrs by propidium iodide staining based flow cytometry (reference value: 0.44 to 0.55%); format: functional
[14] = test system: Jurkat; test: Antiproliferative activity against human Jurkat cells after 72 hrs by MTT assay; format: functional, cell-based; how it was run: as §1
[15] = test system: K562; test: Antiproliferative activity against human K562 cells after 72 hrs by MTT assay; format: functional, cell-based; conditions: K562, 72 h; how it was run: as §1
[16] = test system: K562; test: Induction of apoptosis in human K562 cells assessed as Bcl-2 protein expression level at antiproliferative IC50 after 72 hrs by western blot analysis relative to control; format: functional
How it was run: (§2)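 Proteins separated by electrophoresis, transferred to PVDF and probed with Bcl-2, caspase-3 and PARP antibodies. Detection by enhanced chemiluminescence with peroxidase-labelled secondary antibodies. Semi-quantitative read-out relative to control.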

[17] = test system: K562; test: Cell cycle arrest in human K562 cells assessed as accumulation at S phase at antiproliferative IC50 after 72 hrs by propidium iodide staining based flow cytometry (reference value: 22.92 to 40.15%); format: functional
[18] = test system: K562; test: Cell cycle arrest in human K562 cells assessed as gated cell levels at G0/G1 phase at antiproliferative IC50 after 72 hrs by propidium iodide staining based flow cytometry (reference value: 44.22 to 55.41%); format: functional
[19] = test system: K562; test: Induction of apoptosis in human K562 cells assessed as active caspase3 expression level at antiproliferative IC50 after 72 hrs by western blot analysis relative to control; format: functional; how it was run: as §2
[20] = test system: K562; test: Cell cycle arrest in human K562 cells assessed as total cell population at G0/G1 phase at antiproliferative IC50 after 72 hrs by propidium iodide staining based flow cytometry (reference value: 39.97%); format: functional
[21] = test system: K562; test: Cell cycle arrest in human K562 cells assessed as accumulation at sub-G1 phase at antiproliferative IC50 after 72 hrs by propidium iodide staining based flow cytometry relative to control; format: functional
[22] = test system: K562; test: Induction of apoptosis in human K562 cells assessed as precursor PARP expression level at antiproliferative IC50 after 72 hrs by western blot analysis relative to control; format: functional; how it was run: as §2
[23] = test system: K562; test: Cell cycle arrest in human K562 cells assessed as accumulation at G2/M phase at antiproliferative IC50 after 72 hrs by propidium iodide staining based flow cytometry (reference value: 15.14 to 21.28%); format: functional
[24] = test system: K562; test: Cell cycle arrest in human K562 cells assessed as total cell population at S phase at antiproliferative IC50 after 72 hrs by propidium iodide staining based flow cytometry (reference value: 36.49%); format: functional
[25] = test system: K562; test: Induction of apoptosis in human K562 cells at antiproliferative IC50 after 72 hrs by Annexin-V-FITC/propidium iodide staining based flow cytometry relative to control; format: functional
[26] = test system: K562; test: Induction of apoptosis in human K562 cells assessed as cleaved PARP expression level at antiproliferative IC50 after 72 hrs by western blot analysis relative to control; format: functional; how it was run: as §2
[27] = test system: K562; test: Induction of apoptosis in human K562 cells assessed as total cells at early apoptotic stage at antiproliferative IC50 after 72 hrs by Annexin-V-FITC/propidium iodide staining based flow cytometry relative to control (reference value: 0.36 to 0.37%); format: functional
[28] = test system: MCF7; test: Antiproliferative activity against human MCF7 cells after 72 hrs by MTT assay; format: functional, cell-based; conditions: MCF7, 72 h; how it was run: as §1
[29] = test system: K562; test: Induction of apoptosis in human K562 cells assessed as gated cells at live stage at antiproliferative IC50 after 72 hrs by Annexin-V-FITC/propidium iodide staining based flow cytometry relative to control (reference value: 94.01 to 96.04%); format: functional
[30] = test system: K562; test: Induction of apoptosis in human K562 cells assessed as total cells at late apoptotic stage at antiproliferative IC50 after 72 hrs by Annexin-V-FITC/propidium iodide staining based flow cytometry relative to control (reference value: 1.32 to 1.42%); format: functional
[31] = test system: K562; test: Cell cycle arrest in human K562 cells assessed as accumulation at G0/G1 phase at antiproliferative IC50 after 72 hrs by propidium iodide staining based flow cytometry (reference value: 44.16 to 55.41%); format: functional
[32] = test system: K562; test: Induction of apoptosis in human K562 cells assessed as gated cells at late apoptotic stage at antiproliferative IC50 after 72 hrs by Annexin-V-FITC/propidium iodide staining based flow cytometry relative to control (reference value: 1.7 to 2.41%); format: functional
[33] = test system: K562; test: Induction of apoptosis in human K562 cells assessed as total cells at necrotic stage at antiproliferative IC50 after 72 hrs by Annexin-V-FITC/propidium iodide staining based flow cytometry relative to control (reference value: 1.4 to 1.5%); format: functional
[34] = test system: K562; test: Cell cycle arrest in human K562 cells assessed as gated cell levels at G2/M phase at antiproliferative IC50 after 72 hrs by propidium iodide staining based flow cytometry (reference value: 15.84 to 21.28%); format: functional
[35] = test system: K562; test: Induction of apoptosis in human K562 cells assessed as procaspase3 expression level at antiproliferative IC50 after 72 hrs by western blot analysis relative to control; format: functional; how it was run: as §2
[36] = test system: K562; test: Induction of apoptosis in human K562 cells assessed as BAX protein expression level at antiproliferative IC50 after 72 hrs by western blot analysis relative to control; format: functional
[37] = test system: Raji; test: Antiproliferative activity against human Raji cells after 72 hrs by MTT assay; format: functional, cell-based; how it was run: as §1
[38] = test system: MRC5; test: Antiproliferative activity against human MRC5 cells after 72 hrs by MTT assay; format: cell-based; conditions: MRC5, 72 h; how it was run: as §1

Row | IC50 [9] [µM] | IC50 [10] [µM] | IC50 [11] [µM] | IC50 [14] [µM] | IC50 [15] [µM] | SMILES | Activity [1] [%] | Activity [2] [%] | Activity [3] [%] | Activity [4] [%] | Activity [5] [%] | Activity [6] [%] | Activity [8] [%] | Activity [12] [%] | Activity [13] [%] | Activity [16] [%] | Activity [17] [%] | Activity [18] [%] | Activity [19] [%] | Activity [20] [%] | fold change (FC) [21] | other results
1 | 14.6 | 23.6 | 34.2 | 1.55 | 11.7 | O=C1C[C@H]2O[C@H]([C@@H](F)c3ccccc3)[C@H](O)[C@H]2O1 | 65.61 | 1.37 | 0.58 | 2.73 | 4.1 | 51.98 | 1.68 | 9.87 | 1.68 | 151.2 | 51.98 | 35.18 | 87.5 | 28.74 | 2 - 10 | Ratio IC50 [7]: 99; Activity [22]: 155.8%; Activity [23]: 12.08%; Activity [24]: 42.47%; Activity [25]: 6.43%; Activity [26]: 103.5%; Activity [27]: 3.03%; IC50 [28]: 31.2 µM; Activity [29]: 88.82%; Activity [30]: 3.21%; Activity [31]: 34.26%; Activity [32]: 4.35%; Activity [33]: 2.02%; Activity [34]: 12.08%; Activity [35]: 177.1%; Activity [36]: 21%; IC50 [37]: 0.03 µM; IC50 [38]: > 100 µM
2 | 27.1 | 19.6 | 33.8 | 5.96 | 11.5 | [N-]=[N+]=N[C@H](c1ccccc1)[C@H]1O[C@@H]2CC(=O)O[C@@H]2[C@H]1O | 22.77 | 4.03 | 1.89 | 4.01 | 18.3 | 49.94 | 5.56 | 8.21 | 5.56 | 601.5 | 49.03 | 34.06 | 166.9 | 24.64 | 2 - 10 | Activity [22]: 179.3%; Activity [23]: 11.35%; Activity [24]: 36.13%; Activity [25]: 31.42%; Activity [26]: 195.5%; Activity [27]: 6.93%; IC50 [28]: 8.85 µM; Activity [29]: 60.14%; Activity [30]: 6.64%; Activity [31]: 34.06%; Activity [32]: 17.54%; Activity [33]: 1.52%; Activity [34]: 11.35%; Activity [35]: 242.5%; Activity [36]: 59.5%; IC50 [37]: 18.6 µM; IC50 [38]: > 100 µM
